Experimental findings from ChEMBL document CHEMBL3046214, “Friedelane triterpenes from Celastrus vulcanicola as photosynthetic inhibitors” (J Agric Food Chem, 2010) are described below.

Each structure is given as a SMILES string. Activity calls are given as the source filed them. The rule behind the calls is not given here.

One may read the inhibition as the share of the control response that was lost under treatment.

The subject of experiment [1] is Lolium perenne. Put plainly: Inhibition of photosynthetic efficiency in Lolium perenne (perennial ryegrass) at 200 uM measured 24 to 72 hr post compound application. In kind it is functional. Put shortly:
(§1)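 Greenhouse L. perenne sprayed 18 days after emergence (20 mM DMSO stock diluted into 0.05% Tween-20; vehicle-sprayed controls). Leaves dark-adapted 15 min, then excited with 3000 μmol photons m-2 s-1 red light (650 nm) from three LEDs. OJIP transients recorded at room temperature with a Handy PEA. PI(abs) and other parameters are shown on radar plots normalized to control.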

Experiment [2] relates to Lolium perenne. The experiment in a line: Inhibition of photosynthetic efficiency in Lolium perenne (perennial ryegrass) at 100 uM measured 72 hr post compound application. In kind it is functional. Put shortly: as §1
Experiment [3] concerns Lolium perenne. Put plainly: Inhibition of photosynthetic efficiency in Lolium perenne (perennial ryegrass) at 100 uM measured 24 hr post compound application. It counts as functional. An outline of the steps: as §1
Experiment [4] has as its system Spinacia oleracea. Put plainly: Effect on photosynthesis efficiency in Spinacia oleracea (spinach) leaves freshly lysed chloroplasts assessed as change in chlorophyll a fluorescence at 150 to 450 uM. It counts as functional. Put shortly: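 Freshly lysed spinach thylakoids (20 μg Chl) were placed on filter paper with a dot-blot apparatus and dipped in 3 mL basal electron transport medium without MV, containing compound. After 5 min dark adaptation, fluorescence was excited with 3000 μmol m-2 s-1 650 nm LED light (2 s pulse) at room temperature. Wt = (Ft−F0)/(FJ−F0), difference from control used for K-band; five replicates.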

Experiment [5] deals with Photosystem II protein D1 (Spinacia oleracea) (UniProt P69560). The experiment in a line: Inhibition of uncoupled photosystem II electron transport and partial reactions in Spinacia oleracea (spinach) leaves assessed as electron transport rate from water to DCPIP at 200 uM measured per mg of chlorophyll relative to untreated control. More on the design: scale not given: the % may be the effect or the level left.

Experiment [6] has the same target. The experiment in a line: Inhibition of uncoupled photosystem II electron transport and partial reactions in Spinacia oleracea (spinach) leaves assessed as electron transport rate from water to SiMo at 200 uM measured per mg of chlorophyll relative to untreated control. More on the design: scale not given: the % may be the effect or the level left. An outline of the steps: (§2)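 Uncoupled partial PSII reaction from water to silicomolybdate, run in the PSII medium (sorbitol, KCl, MgCl2, KCN, 15 mM tricine-KOH pH 8.0, 6 mM NH4Cl, 20 μg Chl/mL, 1 min light). DCBQ/DBMIB were replaced by 200 μM SiMo plus 10 μM DCMU. Rates are in μequiv e-/h mg Chl, relative to control, three replicates.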

For experiment [7] the target is unchanged. The experiment in a line: Inhibition of uncoupled photosystem II electron transport and partial reactions in Spinacia oleracea (spinach) leaves assessed as electron transport rate from water to DCBQ at 300 uM measured per mg of chlorophyll relative to untreated control. More on the design: scale not given: the % may be the effect or the level left. Put shortly:
(§3)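 Uncoupled PSII water-to-DCBQ rate: 3 mL of 100 mM sorbitol, 10 mM KCl, 5 mM MgCl2, 0.5 mM KCN, 15 mM tricine-KOH pH 8.0, with 100 μM DCBQ, 1 μM DBMIB, 6 mM NH4Cl and chloroplasts at 20 μg Chl/mL, illuminated 1 min. Rates are in μequiv e-/h mg Chl, percent of control, three replicates.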

Experiment [8] shares this target. The experiment in a line: Inhibition of uncoupled photosystem II electron transport and partial reactions in Spinacia oleracea (spinach) leaves assessed as electron transport rate from water to DCBQ at 200 uM measured per mg of chlorophyll relative to untreated control. Also noted: scale not given: the % may be the effect or the level left. An outline of the steps:
as §3

The target is the same in experiment [9]. The experiment in a line: Inhibition of uncoupled photosystem II electron transport and partial reactions in Spinacia oleracea (spinach) leaves assessed as electron transport rate from water to DCBQ at 100 uM measured per mg of chlorophyll relative to untreated control. More on the design: scale not given: the % may be the effect or the level left. An outline of the steps:
as §3

The target is the same in experiment [10]. The experiment in a line: Inhibition of uncoupled photosystem II electron transport and partial reactions in Spinacia oleracea (spinach) leaves assessed as electron transport rate from water to SiMo at 50 uM measured per mg of chlorophyll relative to untreated control. More on the design: scale not given: the % may be the effect or the level left. An outline of the steps:
as §2

The test system of experiment [11] is Spinacia oleracea. Put plainly: Increase in Magnesium-transporting ATPase activity in Spinacia oleracea (spinach) leaves chloroplasts thylakoids at 300 uM. An outline of the steps: (§4)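 Spinach chloroplasts were isolated in 350 mM sorbitol, 5 mM ascorbate, 20 mM MES pH 6.5, centrifuged at 3000g for 60 s, washed, and resuspended in 35 mM HEPES pH 7.6. Light-triggered Mg2+-ATPase activity of thylakoid membranes was measured as released inorganic phosphate. Ammonium chloride served as positive control.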

In experiment [12] the target is Photosystem II protein D1 (Spinacia oleracea) (UniProt P69560). The experiment in a line: Inhibition of uncoupled photosystem II electron transport and partial reactions in Spinacia oleracea (spinach) leaves assessed as electron transport rate from water to DCBQ at 50 uM measured per mg of chlorophyll relative to untreated control. Also noted: scale not given: the % may be the effect or the level left. An outline of the steps: as §3

In experiment [13] the test system is Spinacia oleracea. The experiment in a line: Inhibition of basal electron transport from water to MV in Spinacia oleracea (spinach) leaves chloroplasts up to 300 uM using Clark type electrode system based method. It counts as functional, organism-based.
The subject of experiment [14] is Spinacia oleracea. The experiment in a line: Inhibition of phosphorylating noncyclic electron transport from water to MV in Spinacia oleracea (spinach) leaves chloroplasts up to 300 uM using Clark type electrode system based method. It counts as functional. Put shortly:
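Clark-electrode measurement of water-to-MV electron flow in the basal medium (sorbitol, KCl, MgCl2, 0.5 mM KCN, 50 μM MV, 15 mM tricine-KOH pH 8.0; 20 μg Chl/mL; 1 min light), with 1 mM ADP and 3 mM KH2PO4 added.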

Experiment [15] relates to Spinacia oleracea. Put plainly: Increase in Magnesium-transporting ATPase activity in Spinacia oleracea (spinach) leaves chloroplasts thylakoids at 100 uM. Put shortly:
as §4

Experiment [16] concerns Physalis ixocarpa. Put plainly: Effect on biomass production in Physalis ixocarpa assessed as plant dry weight at 200 uM measured 14 days post compound application relative to untreated control. It counts as functional. Put shortly:
(§5)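 Greenhouse-grown plants (pots, watered daily, 25 to 30 °C) of similar size, sprayed at 15 (P. ixocarpa) or 18 (L. perenne) days after emergence. Compound taken from a 20 mM DMSO stock into aqueous 0.05% w/v Tween-20; controls were sprayed with water containing the same DMSO and Tween-20. Plants harvested at ground level, oven-dried at 65 °C to constant weight, then weighed.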

Experiment [17] concerns Physalis ixocarpa. Put plainly: Effect on biomass production in Physalis ixocarpa assessed as plant dry weight at 100 uM measured 14 days post compound application relative to untreated control. In kind it is functional. An outline of the steps: as §5
Experiment [18] concerns Lolium perenne. Put plainly: Effect on biomass production in Lolium perenne (perennial ryegrass) assessed as plant dry weight at 200 uM measured 14 days post compound application relative to untreated control. In kind it is functional. Put shortly: as §5
Experiment [19] deals with Physalis ixocarpa. The experiment in a line: Effect on photosynthetic efficiency in Physalis ixocarpa intact leaves assessed as increase in PI(abs) level at 100 uM measured 72 hr post compound application. It counts as functional. The settings on record: in the assay text read “at 200 uM” for “at 100 uM”. An outline of the steps:
(§6)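 P. ixocarpa plants sprayed 15 days after emergence (greenhouse, 25-30 °C; 20 mM DMSO stock diluted into 0.05% Tween-20; vehicle-sprayed controls). Leaves dark-adapted 15 min, then excited with 650 nm red LED light at 3000 μmol photons m-2 s-1. Chl a OJIP transients recorded with a Handy PEA at room temperature. PI(abs) is normalized to control; K-, J- and I-bands come from variable fluorescence difference curves; five replicates.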

In experiment [20] the test system is Physalis ixocarpa. Put plainly: Inhibition of photosynthetic efficiency in Physalis ixocarpa intact leaves assessed as loss of K-bands at 200 uM measured 72 hr post compound application. It counts as functional, organism-based. Put shortly:
as §6

Experiment [21] has as its system Physalis ixocarpa. The experiment in a line: Inhibition of photosynthetic efficiency in Physalis ixocarpa intact leaves assessed as reduction in PI(abs) level at 100 uM measured 48 hr post compound application. In kind it is functional. An outline of the steps: as §6

As for `C[C@H]1C(=O)CC[C@@H]2[C@]1(C)CC[C@H]1[C@@]2(C)CC[C@@]2(C)[C@@H]3CC(C)(C)CC[C@]3(CO)CC[C@]12C` [CANOPHYLLOL], the inhibition result in [1] was “inactive”. The inhibition at 100 µM in [2] came out at 15%; in experiment [3], 50%; in [21], 10%. In experiment [4], the outcome was Active. Besides, the Activity in experiment [5] worked out at 95%; in experiment [6], 10%; in experiment [7], 44%; in [8], 50%; in [9], 68%; in [10] it was 60%. The Activity is 126% in experiment [11]; 89% in [12]; 110% in experiment [15]; 99% in experiment [16]; 81.5% in experiment [17]; 140.3% in [18]. Also, in [19], the Activity is 10%. In addition, the inhibition result in [13], in [14] and in [20] was “Active” in each case.
